Measurements taken from ChEMBL document CHEMBL4732114, “Design and structural optimization of novel 2H-benzo[h]chromene derivatives that target AcrB and reverse bacterial multidrug resistance” (Eur J Med Chem, 2021).
≈ marks a conversion by molar mass, not a printed value.

Key:
[1] = target: T1, Multidrug efflux pump subunit AcrB (Escherichia coli (strain K12)) (UniProt P31224); experiment: Inhibition of AcrB in multidrug-resistant Escherichia coli BW25113 assessed as potentiation of levofloxacin-induced antibacterial activity by measuring levofloxacin MIC at 16 ug/ml by checkerboard titration method (reference value: 0.06 ug/ml); conditions: dose 16.0 µg/ml
T1 sequence (whole entry): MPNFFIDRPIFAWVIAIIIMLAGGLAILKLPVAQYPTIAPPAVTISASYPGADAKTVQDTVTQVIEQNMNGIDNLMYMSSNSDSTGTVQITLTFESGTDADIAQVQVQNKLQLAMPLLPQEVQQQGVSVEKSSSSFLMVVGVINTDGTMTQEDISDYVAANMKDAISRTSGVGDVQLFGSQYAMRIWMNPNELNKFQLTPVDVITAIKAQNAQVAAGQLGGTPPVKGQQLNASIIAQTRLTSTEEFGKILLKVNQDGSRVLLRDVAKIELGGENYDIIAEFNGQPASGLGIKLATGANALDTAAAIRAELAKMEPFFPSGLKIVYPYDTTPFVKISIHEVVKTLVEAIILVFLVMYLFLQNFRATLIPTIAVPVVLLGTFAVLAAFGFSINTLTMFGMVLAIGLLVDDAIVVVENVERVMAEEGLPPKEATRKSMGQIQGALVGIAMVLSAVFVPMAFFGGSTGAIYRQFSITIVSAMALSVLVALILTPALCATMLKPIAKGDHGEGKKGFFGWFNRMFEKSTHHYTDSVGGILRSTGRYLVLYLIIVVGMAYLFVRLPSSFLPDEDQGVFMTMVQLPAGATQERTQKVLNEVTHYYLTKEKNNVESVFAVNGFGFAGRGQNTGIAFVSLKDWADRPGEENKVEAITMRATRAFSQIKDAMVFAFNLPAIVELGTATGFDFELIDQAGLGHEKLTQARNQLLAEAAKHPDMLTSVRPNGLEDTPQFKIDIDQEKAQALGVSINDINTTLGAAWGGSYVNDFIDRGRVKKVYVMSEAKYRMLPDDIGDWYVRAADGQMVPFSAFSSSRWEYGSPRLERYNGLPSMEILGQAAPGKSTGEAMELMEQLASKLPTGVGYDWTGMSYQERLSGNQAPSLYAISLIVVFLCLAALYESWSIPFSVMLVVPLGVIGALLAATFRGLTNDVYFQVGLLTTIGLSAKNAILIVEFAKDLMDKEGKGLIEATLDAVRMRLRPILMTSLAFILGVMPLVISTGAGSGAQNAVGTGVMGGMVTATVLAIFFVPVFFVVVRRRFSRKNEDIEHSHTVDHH

[2] = target: T1, Multidrug efflux pump subunit AcrB (Escherichia coli (strain K12)); conditions: Escherichia coli BW25113; dose 16.0 µg/ml
[3] = target: T1, Multidrug efflux pump subunit AcrB (Escherichia coli (strain K12)); experiment: Inhibition of AcrB in multidrug-resistant Escherichia coli BW25113 assessed as potentiation of tetraphenylphosphonium-induced antibacterial activity by measuring tetraphenylphosphonium MIC at 128 ug/ml by checkerboard titration method (reference value: 1024 ug/ml); conditions: dose 128.0 µg/ml
[4] = target: T1, Multidrug efflux pump subunit AcrB (Escherichia coli (strain K12)); experiment: Inhibition of AcrB in multidrug-resistant Escherichia coli BW25113 assessed as potentiation of levofloxacin-induced antibacterial activity by measuring levofloxacin MIC at 32 ug/ml by checkerboard titration method (reference value: 0.06 ug/ml); conditions: dose 32.0 µg/ml
[5] = target: T1, Multidrug efflux pump subunit AcrB (Escherichia coli (strain K12)); experiment: Inhibition of AcrB in multidrug-resistant Escherichia coli BW25113 assessed as potentiation of levofloxacin-induced antibacterial activity by measuring levofloxacin MIC at 64 ug/ml by checkerboard titration method (reference value: 0.06 ug/ml); conditions: dose 64.0 µg/ml
[6] = target: T1, Multidrug efflux pump subunit AcrB (Escherichia coli (strain K12)); experiment: Inhibition of AcrB in multidrug-resistant Escherichia coli BW25113 assessed as potentiation of levofloxacin-induced antibacterial activity by measuring levofloxacin MIC at 128 ug/ml by checkerboard titration method (reference value: 0.06 ug/ml); conditions: dose 128.0 µg/ml
[7] = target: T1, Multidrug efflux pump subunit AcrB (Escherichia coli (strain K12)); experiment: Inhibition of AcrB in multidrug-resistant Escherichia coli BW25113 assessed as potentiation of erythromycin-induced antibacterial activity by measuring erythromycin MIC at 16 ug/ml by checkerboard titration method (reference value: 64 ug/ml); conditions: dose 16.0 µg/ml
[8] = target: T1, Multidrug efflux pump subunit AcrB (Escherichia coli (strain K12)); experiment: Inhibition of AcrB in multidrug-resistant Escherichia coli BW25113 assessed as potentiation of chloramphenicol-induced antibacterial activity by measuring chloramphenicol MIC at 8 ug/ml by checkerboard titration method (reference value: 8 ug/ml); conditions: dose 8.0 µg/ml
[9] = target: T1, Multidrug efflux pump subunit AcrB (Escherichia coli (strain K12)); experiment: Inhibition of AcrB in multidrug-resistant Escherichia coli BW25113 assessed as potentiation of erythromycin-induced antibacterial activity by measuring erythromycin MIC at 64 ug/ml by checkerboard titration method (reference value: 64 ug/ml); conditions: dose 64.0 µg/ml
[10] = target: T1, Multidrug efflux pump subunit AcrB (Escherichia coli (strain K12)); experiment: Inhibition of AcrB in multidrug-resistant Escherichia coli BW25113 assessed as potentiation of tetraphenylphosphonium-induced antibacterial activity by measuring tetraphenylphosphonium MIC at 16 ug/ml by checkerboard titration method (reference value: 1024 ug/ml); conditions: dose 16.0 µg/ml
[11] = target: T1, Multidrug efflux pump subunit AcrB (Escherichia coli (strain K12)); experiment: Inhibition of AcrB in multidrug-resistant Escherichia coli BW25113 assessed as potentiation of erythromycin-induced antibacterial activity by measuring erythromycin MIC at 8 ug/ml by checkerboard titration method (reference value: 64 ug/ml); conditions: dose 8.0 µg/ml
[12] = target: T1, Multidrug efflux pump subunit AcrB (Escherichia coli (strain K12)); experiment: Inhibition of AcrB in multidrug-resistant Escherichia coli BW25113 assessed as potentiation of chloramphenicol-induced antibacterial activity by measuring chloramphenicol MIC at 64 ug/ml by checkerboard titration method (reference value: 8 ug/ml); conditions: dose 64.0 µg/ml
Cell membrane [13] = experiment: Induction of inner membrane permeabilization in wild type Escherichia coli BW25113 assessed as perturbation of proton motive force at 32 ug/ml measured after 10 mins in presence of CCCP and glucose by Di0C2(3) probe based fluorescence assay; conditions: escherichia coli bw25113, 10 min, dose 32 µg/ml
Method in brief: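 Cell suspensions were left untreated or exposed to 8-128 µg/mL compound for 10 min. DiOC₂(3) was then added and fluorescence followed to a plateau. Cells were re-energized with 0.5% glucose, and the rise in fluorescence was read as membrane-potential build-up. CCCP was added last to dissipate the potential.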

Cell membrane [14] = experiment: Induction of outer membrane permeabilization in wild type Escherichia coli BW25113 assessed as increase in nitrocefin hydrolysis at 128 ug/ml in presence of CCCP by spectroscopic analysis; conditions: dose 128 µg/ml
Method in brief: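 Intact E. coli were treated with 10 μM CCCP to block nitrocefin efflux, then given compound, nothing, or polymyxin B as permeabilizer control. Nitrocefin was added, and hydrolysis by periplasmic β-lactamase was followed as the rise in absorbance at 490 nm. Duplicate experiments were run on different days.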

CC1(C)CCc2c(Cn3cnnn3)cc3c(OCc4ccccc4)cccc3c2O1
MIC [1]: 0.06 mg/L | MIC [2]: 16 mg/L (≈ 40 µM) | MIC [3]: 1020 mg/L | MIC [4]: 0.06 mg/L | MIC [5]: 0.06 mg/L | MIC [6]: 0.03 mg/L | MIC [7]: 64 mg/L | MIC [8]: 8 mg/L | MIC [9]: 64 mg/L | MIC [10]: 1020 mg/L | MIC [11]: 64 mg/L | MIC [12]: 4 mg/L

CC1CN(C(=O)c2cc3c(OCc4c(Cl)cccc4Cl)cccc3c3c2CCC(C)(C)O3)CC(C)O1 (configuration not stated)
MIC [1]: 0.03 mg/L | MIC [2]: 16 mg/L (≈ 30.3 µM) | MIC [3]: 1020 mg/L | MIC [4]: 0.03 mg/L | MIC [5]: 0.03 mg/L | MIC [6]: 0.03 mg/L | MIC [7]: 64 mg/L | MIC [8]: 8 mg/L | MIC [9]: 64 mg/L | MIC [10]: 1020 mg/L | MIC [11]: 64 mg/L | MIC [12]: 8 mg/L

Cc1ccccc1COc1cccc2c3c(c(-c4nnco4)cc12)CCC(C)(C)O3
MIC [1]: 0.06 mg/L | MIC [2]: 16 mg/L (≈ 40 µM) | MIC [3]: 256 mg/L | MIC [4]: 0.06 mg/L | MIC [5]: 0.06 mg/L | MIC [6]: 0.06 mg/L | MIC [7]: 64 mg/L | Activity (Cell membrane [13]): Not Active | MIC [8]: 8 mg/L | MIC [9]: 32 mg/L | MIC [10]: 512 mg/L | MIC [11]: 64 mg/L | MIC [12]: 8 mg/L

CC1CN(C(=O)c2cc3c(OCc4ccc(Br)cc4)cccc3c3c2CCC(C)(C)O3)CC(C)O1 (configuration not stated)
MIC [1]: 0.06 mg/L | Activity (Cell membrane [14]): Not Active | MIC [2]: 16 mg/L (≈ 29.7 µM) | MIC [3]: 512 mg/L | MIC [4]: 0.06 mg/L | MIC [5]: 0.06 mg/L | MIC [6]: 0.06 mg/L | MIC [7]: 64 mg/L | MIC [8]: 8 mg/L | MIC [9]: 64 mg/L | MIC [10]: 1020 mg/L | MIC [11]: 64 mg/L | MIC [12]: 8 mg/L

CNC(=O)c1ccc(COc2cccc3c4c(c(Cn5cnnn5)cc23)CCC(C)(C)O4)cc1
MIC [1]: 0.06 mg/L | MIC [2]: 16 mg/L (≈ 35 µM) | MIC [3]: 1020 mg/L | MIC [4]: 0.06 mg/L | MIC [5]: 0.06 mg/L | MIC [6]: 0.06 mg/L | MIC [7]: 64 mg/L | MIC [8]: 8 mg/L | MIC [9]: 64 mg/L | MIC [10]: 1020 mg/L | MIC [11]: 64 mg/L | MIC [12]: 4 mg/L

CC1(C)CCc2c(-c3nnco3)cc3c(OCc4ccc([N+](=O)[O-])cc4)cccc3c2O1
MIC [1]: 0.06 mg/L | MIC [2]: 16 mg/L (≈ 37.1 µM) | MIC [3]: 1020 mg/L | MIC [4]: 0.06 mg/L | MIC [5]: 0.06 mg/L | MIC [6]: 0.06 mg/L | MIC [7]: 64 mg/L | MIC [8]: 8 mg/L | MIC [9]: 32 mg/L | MIC [10]: 1020 mg/L | MIC [11]: 64 mg/L | MIC [12]: 8 mg/L

C=CC(=O)Nc1ccc(COc2cccc3c4c(c(C(=O)N5CCOCC5)cc23)CCC(C)(C)O4)cc1
MIC [1]: 0.06 mg/L | Activity (Cell membrane [14]): Not Active | MIC [2]: 16 mg/L (≈ 32 µM) | MIC [3]: 64 mg/L | MIC [4]: 0.06 mg/L | MIC [5]: 0.06 mg/L | MIC [6]: 0.01 mg/L | MIC [7]: 16 mg/L | MIC [8]: 4 mg/L | MIC [9]: 16 mg/L | MIC [10]: 512 mg/L | MIC [11]: 16 mg/L | MIC [12]: 4 mg/L
